According to ChEMBL document CHEMBL1671775, “Synthesis, anticancer activity, and iron affinity of the Actinoplanes metabolite 7,8-dihydroxy-1-methylnaphtho[2,3-c]furan-4,9-dione” (Bioorg Med Chem, 2011):

Key:
Type in all cases: functional, cell-based
HL-60 = assay: Cytotoxicity against human HL60 cells after 72 hrs by MTT assay; settings: HL-60, 72 h
In short: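 HL-60 cells were grown in RPMI 1640 with 10% FCS at 37 °C and 5% CO2, seeded at 5 × 10^5/mL and cultured 24 h. Cells were then exposed to compound for 72 h. MTT was added to a final 0.05% for 2 h, and formazan was dissolved in DMSO with 10% SDS and 0.6% acetic acid. A570 was read against A630 background. IC50 was taken from concentration–response curves relative to untreated controls; quadruplicate, four independent experiments.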

[1] = Cytotoxicity against human KB-V1/Vbl cells after 72 hrs by MTT assay
In short: (§1)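 Cells were seeded at 5 × 10^4/mL and cultured 24 h, then exposed to compound for 72 h. KB-V1/Vbl cells were grown in DMEM with 10% FCS and MCF-7/Top cells in EMEM with 5% FCS, pyruvate and NaHCO3. MTT was added to a final 0.1% for 2 h. Medium was discarded, and formazan was dissolved in DMSO/SDS/acetic acid. A570 was read against A630 background. IC50 was taken from concentration–response curves versus untreated controls; four independent experiments.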

HT-29 = assay: Cytotoxicity against human HT-29 cells after 72 hrs by MTT assay; settings: HT-29, 72 h
[2] = Cytotoxicity against human 518A2 cells after 72 hrs by MTT assay; settings: 518A2, 72 h
In short: (§2)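 518A2 cells and foreskin fibroblasts were grown in DMEM with 10% FCS, seeded at 5 × 10^4/mL and cultured 24 h. Cells were then exposed to compound for 72 h. MTT was added to a final 0.05% for 2 h. Medium was discarded, and formazan was dissolved in DMSO/10% SDS/0.6% acetic acid. A570 was read against A630 background. IC50 was taken from concentration–response curves versus untreated controls; four independent experiments.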

[3] = Cytotoxicity against human MCF7/Topo cells after 72 hrs by MTT assay; in short: as §1
HFF = assay: Cytotoxicity against human HFF after 72 hrs by MTT assay; in short: as §2

SMILES	IC50 (HL-60) [µM]	IC50 [1] [µM]	IC50 (HT-29) [µM]	IC50 [2] [µM]	IC50 [3] [µM]	IC50 (HFF) [µM]
Cc1occ2c1C(=O)c1c(ccc(O)c1O)C2=O	89	86	70	84	> 100	69
COc1ccc2c(c1O)C(=O)c1c(coc1C)C2=O	18	51	31	> 100	16	31
CC1=CC(=O)C(C(C)C)=CC1=O [THYMOQUINONE]	28	32	47	28	27	33
